# Assay results gathered from unrelated publications.
# Compare with care: the assays were run in different laboratories.
# Observed: metabolic stability
# Species: human
SMILES,system,conditions,half-life [min]
C=CCn1c(=O)c2cnc(Nc3ccc(N4CCN(C)CC4)cc3)nc2n1-c1ccc2c(n1)[C@@](O)(CC)CC2,hepatocytes,,93
c1ccc(Oc2ccc(Nc3c4c(nc5ccccc35)CCC4)cc2)cc1,liver microsomes,0.5 µM,57
Cc1ncsc1-c1ccc([C@H](CC(=O)N2CCN(c3ccc(C#Cc4ccc(C(=O)N5CCC(n6cc(-c7ccc8c(c7)CCN8C(=O)Cc7cccc(OC(F)(F)F)c7)c7c(N)ncnc76)CC5)cc4)cn3)CC2)NC(=O)[C@@H]2C[C@@H](O)CN2C(=O)[C@@H](NC(=O)C2(F)CC2)C(C)(C)C)cc1,hepatocytes,1 µM,> 120
CC(C)NCC(O)COc1cccc2ccccc12 (racemic),liver microsomes,"2 µM, pH 7.4",68.2
CCCCCCCCCCCCCCCC(=O)NCCOC(=O)C[C@@H](CN)CC(C)C,liver microsomes,"1 µM, pH 7.4",60.3
COc1ccc(Cn2cc(CO[C@@H]3O[C@H]4[C@H](OC[C@H]4O)[C@H]3O)nn2)cc1,liver microsomes,,120
O=c1c2c([nH]c3cc(OC(F)(F)F)ccc13)CCCC2,liver microsomes,"1 µM, pH 7.4",8.01
OCc1ccc(-c2nn(Cc3ccccc3)c3ccccc23)o1,liver microsomes,,7
Cc1[nH]c(C)c(S(=O)(=O)Nc2ccc(C(F)(F)F)c(Cl)c2Cl)c1C(=O)N1CCC(F)(F)C1,liver microsomes,,94
COCC(=O)OCc1cc2[nH]c(=S)n(Cc3cccnc3)c(=O)c2cc1Cl,liver microsomes,"1 µM, pH 7.4",< 5
CN(C)CCOc1ccc2c(=O)c3c([nH]c2c1)CCCC3,liver microsomes,"1 µM, pH 7.4",> 60
Nc1nnc(-c2ccccc2O)cc1N1CCN(Cc2ccc(N3CCN(CCOc4cccc5c4C(=O)N(C4CCC(=O)NC4=O)C5=O)CC3)c(F)c2)CC1 (stereo not drawn),liver microsomes,1 mM,35
CCCN(CCC)CCCOc1ccc2c(=O)c3c([nH]c2c1)CCCC3,liver microsomes,"1 µM, pH 7.4",37.3
O=C(O)Cc1ccccc1Nc1c(Cl)cccc1Cl,liver microsomes,1 µM,12
O=c1c2c([nH]c3ccc(Oc4ccc(OC(F)(F)F)cc4)cc13)CCCC2,liver microsomes,"1 µM, pH 7.4",25.1
O=c1c2cc(Cl)c(CO)cc2[nH]c(=S)n1Cc1cccnc1,liver microsomes,"1 µM, pH 7.4",57.1
CN1CCC(Oc2ccc3c(=O)c4c(F)cc(Cl)cc4[nH]c3c2)CC1,liver microsomes,"1 µM, pH 7.4",55.7
O=C1c2ccccc2C(=O)N1CCCN1CCN(C(c2ccc(F)cc2)c2ccc(F)cc2)CC1,liver microsomes,100 ng/mL,10.2
